Measured values published in ChEMBL document CHEMBL4828755, “A sulfonyl fluoride derivative inhibits EGFRL858R/T790M/C797S by covalent modification of the catalytic lysine” (Eur J Med Chem, 2021).
Active and inactive are the calls of the source. No cut-off for these calls is given here.

Key:
[1] = molecular target: T1, Epidermal growth factor receptor (Homo sapiens, UniProt P00533, C797S/L858R/T790M); assay: Inhibition of EGFR L858R/T790M/C797S triple mutant (unknown origin) using fluoresceine-labelled poly-GT peptide as substrate preincubated with enzyme for 3 hrs followed by substrate and ATP addition by TR-FRET assay
[2] = system: Epidermal growth factor receptor (Homo sapiens), P00533 [L858R,T790M,C797S]; assay: Inhibition of EGFR L858R/T790M/C797S triple mutant (unknown origin) expressed in mouse Ba/F3 cells assessed as inhibition of EGF-stimulated receptor phosphorylation at 1 uM incubated for 4 hrs followed by washing with buffer solution and later incubation in drug-free medium for 2 to 8 hrs followed by EGF stimulation by western blot analysis; type: cell-based; settings: BaF3
Summary of the method: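 Ba/F3 cells expressing EGFR L858R/T790M/C797S exposed to 1 μM for 4 h, washed extensively with PBS, and allowed to recover in fresh drug-free medium for 2, 4 or 8 h. Cells then stimulated with 100 ng/ml EGF for 10 min. pEGFR (Tyr1068), total EGFR and actin detected by western blot.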

[3] = molecular target: T2, Aurora kinase A (Homo sapiens) (UniProt O14965); assay: Inhibition of His-tagged human full length recombinant AURKA expressed in baculovirus expression system at 100 nM by Z'-LYTE assay
T2 sequence (whole entry): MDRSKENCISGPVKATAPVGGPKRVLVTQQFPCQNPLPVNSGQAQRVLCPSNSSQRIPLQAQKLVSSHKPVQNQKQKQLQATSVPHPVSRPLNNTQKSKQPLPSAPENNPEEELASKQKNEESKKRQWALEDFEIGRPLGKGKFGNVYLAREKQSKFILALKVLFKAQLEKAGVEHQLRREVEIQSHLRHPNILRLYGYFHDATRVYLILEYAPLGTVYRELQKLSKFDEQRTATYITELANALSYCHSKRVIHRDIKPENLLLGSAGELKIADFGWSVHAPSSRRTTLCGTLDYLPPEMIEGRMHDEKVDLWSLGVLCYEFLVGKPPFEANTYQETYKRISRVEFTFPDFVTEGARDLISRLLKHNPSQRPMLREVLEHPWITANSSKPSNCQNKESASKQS
Summary of the method: (§1)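 Z'-LYTE FRET kinase panel; phosphorylation of a reference peptide measured with ATP at each enzyme's Km. Compounds tested in 1% DMSO at 0.1 and/or 1 μM. Values are means of two independent experiments with standard deviations.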

[4] = molecular target: Fibroblast growth factor receptor 4 (Homo sapiens) (UniProt P22455); assay: Inhibition of His-tagged human recombinant FGFR4 ([…] residues) expressed in baculovirus expression system at 1 uM by Z'-LYTE assay; summary of the method: as §1
[5] = molecular target: Tyrosine-protein kinase Blk (Homo sapiens) (UniProt P51451); assay: Inhibition of His-tagged human full length recombinant BLK expressed in baculovirus expression system at 100 nM by Z'-LYTE assay; summary of the method: as §1
[6] = molecular target: RAC-beta serine/threonine-protein kinase (Homo sapiens) (UniProt P31751); assay: Inhibition of His-tagged full length human recombinant AKT2 expressed in baculovirus expression system at 100 nM by Z'-LYTE assay; summary of the method: as §1
BaF3 [7] = assay: Cytotoxicity against mouse BaF3 cells harboring EGFR L858R/T790M/C797S triple mutant assessed as inhibition of cell proliferation measured after 72 hrs by MTS assay; type: functional, cell-based
Summary of the method: (§2)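 Ba/F3 cells carrying the respective EGFR triple mutant, grown in RPMI-1640 with 2 mM glutamine and 10% FBS at 37°C, 5% CO2. Seeded 20000 cells/well and treated the same day with increasing concentrations (DMSO ≤0.1% final). Viability read by MTS after 72 h, expressed as % inhibition versus untreated controls; at least three independent experiments.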

[8] = molecular target: Proto-oncogene tyrosine-protein kinase Src (Homo sapiens) (UniProt P12931); assay: Inhibition of C-terminal His-tagged human recombinant SRC expressed in baculovirus expression system at 100 nM by Z'-LYTE assay; summary of the method: as §1
[9] = molecular target: Cyclin-dependent kinase 2 (Homo sapiens) (UniProt P24941); assay: Inhibition of human recombinant CDK2 at 100 nM by Z'-LYTE assay; summary of the method: as §1
[10] = molecular target: AMP-activated protein kinase, AMPK (Homo sapiens) (UniProt P54646+O43741+P54619+Q9UGJ0+Q9Y478+Q13131+Q9UGI9); assay: Inhibition of human recombinant AMPK at 100 nM by Z'-LYTE assay; type: protein-complex assay; summary of the method: as §1
[11] = system: Epidermal growth factor receptor (Homo sapiens), P00533 [L858R,T790M,C797S]; assay: Inhibition of EGFR L858R/T790M/C797S triple mutant (unknown origin) expressed in mouse Ba/F3 cells assessed as inhibition of EGF-stimulated receptor phosphorylation incubated for 4 hrs followed by EGF stimulation for 10 mins by western blot analysis; type: cell-based; settings: BaF3, dose 10-1000 nM, time 250.0 min
Summary of the method: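 Ba/F3 cells expressing EGFR L858R/T790M/C797S were treated for 4 h across increasing concentrations (DMSO ≤0.1%), then stimulated with 100 ng/ml EGF for 10 min. Lysates were immunoblotted for pEGFR (Tyr1068), EGFR and actin.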

BaF3 [12] = assay: Cytotoxicity against mouse BaF3 cells harboring EGFR del19/T790M/C797S triple mutant assessed as inhibition of cell proliferation measured after 72 hrs by MTS assay; type: functional, cell-based; summary of the method: as §2
[13] = molecular target: T1, Epidermal growth factor receptor; assay: Inhibition of EGFR L858R/T790M/C797S triple mutant (unknown origin) using fluoresceine-labelled poly-GT peptide as substrate incubated for 1 hr by TR-FRET assay
[14] = molecular target: Tyrosine-protein kinase Lck (Homo sapiens) (UniProt P06239); assay: Inhibition of human recombinant LCK at 100 nM by Z'-LYTE assay; summary of the method: as §1
[15] = system: Epidermal growth factor receptor (Homo sapiens), P00533 [L858R,T790M,C797S]; assay: Ratio of IC50 for EGFR L858R/T790M/C797S triple mutant (unknown origin) using fluoresceine-labelled poly-GT peptide as substrate incubated for 1 hr to IC50 for EGFR L858R/T790M/C797S triple mutant (unknown origin) using fluoresceine-labelled poly-GT peptide as substrate preincubated with enzyme for 3 hrs followed by substrate and ATP addition
[16] = system: Epidermal growth factor receptor (Homo sapiens), P00533 [L858R,T790M,C797S]; assay: Irreversible inhibiton of EGFR L858R/T790M/C797S triple mutant (unknown origin) assessed as residual enzyme activity using fluoresceine-labelled poly-GT peptide as substrate preincubated with enzyme for 3 hrs at 10XIC50 followed by 100-fold dilution and measured after 30 mins by rapid dilution assay based TR-FRET analysis; settings: time 210.0 min
Summary of the method: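 It was then diluted 100-fold into Kinase Buffer A containing poly-GT substrate and 9 μM ATP. After 30 min, EDTA quench plus Eu-PY20 were added for 30 min before TR-FRET. Activity is given as % of no-inhibitor control; n = 5.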

[17] = molecular target: Cyclin-dependent kinase 5 (Homo sapiens) (UniProt Q00535); assay: Inhibition of GST/His-tagged human full length recombinant CDK5 expressed in baculovirus expression system at 100 nM by Z'-LYTE assay; summary of the method: as §1
[18] = molecular target: RAC-beta serine/threonine-protein kinase (Homo sapiens) (UniProt P31751); assay: Inhibition of His-tagged full length human recombinant AKT2 expressed in baculovirus expression system at 1 uM by Z'-LYTE assay; summary of the method: as §1
[19] = molecular target: Mitogen-activated protein kinase 14 (Homo sapiens) (UniProt Q16539); assay: Inhibition of GST-tagged human full length recombinant p38 alpha expressed in Escherichia coli at 100 to 1000 nM by Z'-LYTE assay; settings: dose 100-1000 nM
[20] = molecular target: Fibroblast growth factor receptor 4 (Homo sapiens) (UniProt P22455); assay: Inhibition of His-tagged human recombinant FGFR4 ([…] residues) expressed in baculovirus expression system at 100 to 1000 nM by Z'-LYTE assay; settings: dose 100-1000 nM; summary of the method: as §1

Chain of RAC-beta serine/threonine-protein kinase (Homo sapiens) (P31751 whole entry): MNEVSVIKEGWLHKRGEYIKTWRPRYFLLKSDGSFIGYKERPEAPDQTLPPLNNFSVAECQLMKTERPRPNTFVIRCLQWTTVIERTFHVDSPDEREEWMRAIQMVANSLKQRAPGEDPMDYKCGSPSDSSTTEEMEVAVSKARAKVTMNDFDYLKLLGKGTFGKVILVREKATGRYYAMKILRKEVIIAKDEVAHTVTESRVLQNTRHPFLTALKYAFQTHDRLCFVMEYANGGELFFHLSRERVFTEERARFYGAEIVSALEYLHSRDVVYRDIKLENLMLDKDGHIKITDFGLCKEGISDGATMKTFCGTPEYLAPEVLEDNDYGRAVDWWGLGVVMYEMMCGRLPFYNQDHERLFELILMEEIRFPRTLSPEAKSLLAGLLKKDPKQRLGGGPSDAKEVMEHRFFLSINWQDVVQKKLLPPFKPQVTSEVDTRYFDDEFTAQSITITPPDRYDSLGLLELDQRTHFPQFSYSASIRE
Chain of Tyrosine-protein kinase Lck (Homo sapiens) (P06239 2-509 limits assumed): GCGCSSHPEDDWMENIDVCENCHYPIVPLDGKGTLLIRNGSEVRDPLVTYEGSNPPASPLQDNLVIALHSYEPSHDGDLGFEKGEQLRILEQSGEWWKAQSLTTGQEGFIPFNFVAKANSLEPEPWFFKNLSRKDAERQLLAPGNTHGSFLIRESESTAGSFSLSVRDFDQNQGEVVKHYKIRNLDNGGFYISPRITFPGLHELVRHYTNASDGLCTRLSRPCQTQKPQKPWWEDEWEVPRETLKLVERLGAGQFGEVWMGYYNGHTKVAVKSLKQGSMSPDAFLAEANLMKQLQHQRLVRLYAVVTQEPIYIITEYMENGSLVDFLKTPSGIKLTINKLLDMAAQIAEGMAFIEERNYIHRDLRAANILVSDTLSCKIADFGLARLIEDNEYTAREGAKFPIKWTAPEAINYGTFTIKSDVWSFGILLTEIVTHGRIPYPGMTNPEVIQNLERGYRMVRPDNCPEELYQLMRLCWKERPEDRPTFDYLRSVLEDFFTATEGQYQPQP
Chain of Fibroblast growth factor receptor 4 (Homo sapiens) (P22455 22-802 limits assumed): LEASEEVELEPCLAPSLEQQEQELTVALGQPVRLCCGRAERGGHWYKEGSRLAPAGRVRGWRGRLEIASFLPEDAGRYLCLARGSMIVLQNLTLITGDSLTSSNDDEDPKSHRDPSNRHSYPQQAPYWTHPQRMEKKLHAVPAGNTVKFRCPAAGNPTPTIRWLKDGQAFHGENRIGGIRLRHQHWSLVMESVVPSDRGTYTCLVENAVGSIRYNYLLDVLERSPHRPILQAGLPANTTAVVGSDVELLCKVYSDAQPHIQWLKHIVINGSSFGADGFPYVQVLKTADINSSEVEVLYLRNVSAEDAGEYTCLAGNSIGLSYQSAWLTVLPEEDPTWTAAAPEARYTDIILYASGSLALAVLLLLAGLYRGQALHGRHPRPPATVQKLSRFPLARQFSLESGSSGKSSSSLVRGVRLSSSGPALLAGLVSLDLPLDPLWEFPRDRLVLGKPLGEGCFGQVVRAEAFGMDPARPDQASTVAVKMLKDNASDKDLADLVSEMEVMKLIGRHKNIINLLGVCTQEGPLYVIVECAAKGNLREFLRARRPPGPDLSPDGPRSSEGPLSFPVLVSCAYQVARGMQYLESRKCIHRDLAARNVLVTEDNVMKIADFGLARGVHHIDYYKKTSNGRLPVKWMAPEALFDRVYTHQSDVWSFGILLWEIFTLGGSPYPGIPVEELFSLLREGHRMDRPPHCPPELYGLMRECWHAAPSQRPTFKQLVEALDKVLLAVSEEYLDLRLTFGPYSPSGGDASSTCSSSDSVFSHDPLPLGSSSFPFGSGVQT
Chain of Proto-oncogene tyrosine-protein kinase Src (Homo sapiens) (P12931 2-536 limits assumed): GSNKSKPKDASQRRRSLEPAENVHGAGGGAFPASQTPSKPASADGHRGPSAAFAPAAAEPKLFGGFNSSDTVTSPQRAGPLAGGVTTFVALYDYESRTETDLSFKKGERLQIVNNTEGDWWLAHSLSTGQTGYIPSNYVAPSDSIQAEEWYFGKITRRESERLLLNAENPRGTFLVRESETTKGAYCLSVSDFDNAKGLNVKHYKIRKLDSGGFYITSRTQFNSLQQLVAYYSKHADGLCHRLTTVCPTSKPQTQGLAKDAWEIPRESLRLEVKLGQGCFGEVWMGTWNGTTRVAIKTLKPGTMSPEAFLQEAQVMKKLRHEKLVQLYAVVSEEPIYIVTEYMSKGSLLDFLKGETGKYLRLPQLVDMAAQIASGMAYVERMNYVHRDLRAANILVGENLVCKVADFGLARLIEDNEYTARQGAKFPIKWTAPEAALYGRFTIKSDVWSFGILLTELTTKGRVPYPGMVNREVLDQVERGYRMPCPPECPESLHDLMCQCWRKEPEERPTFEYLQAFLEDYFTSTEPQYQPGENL
Chain of Tyrosine-protein kinase Blk (Homo sapiens) (P51451 2-505 limits assumed): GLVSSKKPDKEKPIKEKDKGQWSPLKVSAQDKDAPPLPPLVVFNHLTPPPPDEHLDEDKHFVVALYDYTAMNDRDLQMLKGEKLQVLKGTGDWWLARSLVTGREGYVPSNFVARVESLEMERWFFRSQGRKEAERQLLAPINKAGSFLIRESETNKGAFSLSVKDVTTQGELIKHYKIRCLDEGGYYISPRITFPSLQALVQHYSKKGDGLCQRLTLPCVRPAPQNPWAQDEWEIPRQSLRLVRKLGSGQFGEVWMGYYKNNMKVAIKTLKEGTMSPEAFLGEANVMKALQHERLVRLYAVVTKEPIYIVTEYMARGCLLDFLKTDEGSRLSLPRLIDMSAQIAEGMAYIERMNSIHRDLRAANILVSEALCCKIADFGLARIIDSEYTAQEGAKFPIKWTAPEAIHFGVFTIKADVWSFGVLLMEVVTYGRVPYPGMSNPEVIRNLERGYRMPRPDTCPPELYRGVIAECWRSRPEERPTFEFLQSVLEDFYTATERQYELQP
Chain of Cyclin-dependent kinase 5 (Homo sapiens) (Q00535 whole entry, looked up): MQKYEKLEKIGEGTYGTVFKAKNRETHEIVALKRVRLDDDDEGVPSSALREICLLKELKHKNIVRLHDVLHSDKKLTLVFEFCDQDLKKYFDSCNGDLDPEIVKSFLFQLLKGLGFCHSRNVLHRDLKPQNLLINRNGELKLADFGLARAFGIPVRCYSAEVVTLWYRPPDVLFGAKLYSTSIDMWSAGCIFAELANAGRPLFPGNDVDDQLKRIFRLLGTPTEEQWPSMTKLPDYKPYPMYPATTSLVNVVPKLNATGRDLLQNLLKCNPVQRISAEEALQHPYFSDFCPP
Chain of Mitogen-activated protein kinase 14 (Homo sapiens) (Q16539 whole entry): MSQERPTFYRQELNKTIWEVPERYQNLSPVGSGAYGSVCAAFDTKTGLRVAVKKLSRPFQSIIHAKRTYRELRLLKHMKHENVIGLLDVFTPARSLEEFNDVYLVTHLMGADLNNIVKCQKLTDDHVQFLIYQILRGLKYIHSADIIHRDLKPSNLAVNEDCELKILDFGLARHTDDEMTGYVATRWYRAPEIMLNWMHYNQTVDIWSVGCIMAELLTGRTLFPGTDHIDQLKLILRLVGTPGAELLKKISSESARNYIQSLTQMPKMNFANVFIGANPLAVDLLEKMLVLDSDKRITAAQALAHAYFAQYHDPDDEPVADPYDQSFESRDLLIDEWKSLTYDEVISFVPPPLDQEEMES

| SMILES | IC50 [1] | inhibition [3] | inhibition [5] | inhibition [6] | inhibition [8] | inhibition [9] | inhibition [10] | Activity (BaF3 [12]) | IC50 [13] | inhibition [14] | Ratio IC50 [15] | Activity [16] | inhibition [17] | further results |
| --- | --- | --- | --- | --- | --- | --- | --- | --- | --- | --- | --- | --- | --- | --- |
| COc1cc(N2CCN(C(C)=O)CC2)ccc1Nc1ncc(Cl)c(Nc2ccc(NCc3ccc(S(=O)(=O)F)cc3)cc2)n1 | 1.5 nM | 30% | inactive | inactive | inactive | inactive | inactive | inactive | 110 nM | inactive | 70 | < 25% | inactive | inhibition [2]: inactive; inhibition [4]: < 25%; IC50 (BaF3 [7]; BaF3, 72 h): 500 nM; inhibition [11]: Dose-Dependent Effect; inhibition [18]: 90% |
| C#CCNC(=O)c1cc(Nc2cc(C3CC3)[nH]n2)nc(N2CCN(Cc3ccc(S(=O)(=O)F)cc3)CC2)n1 | 6 nM | Active | Active | Active | Active | Active | Active | Active | 244 nM | Active | 40 | < 25% | Active | Activity (BaF3 [7]): Active; inhibition [19]: inactive; inhibition [20]: inactive |
